Published values gathered from unrelated publications.
Protocols differ between the studies behind these lines.
Target: Serine/threonine-protein kinase PLK1 (PLK1, Homo sapiens, UniProt P53350)

SMILES	effect on	action	technique	tested at	endpoint	result
N#CC1(c2ccccn2)CCN(Cc2cc(C(=O)O)c(=O)n3ccccc23)CC1	cell-free assay		competition with immobilised ligand	1 µM	remaining binding	70%
Cn1cc(-c2cccc(N3CCc4c(sc5c4CC(C)(C)C5)C3=O)c2CO)cc(Nc2ccncn2)c1=O	enzyme activity	inhibitor		1 µM	inhibition	4%
Cc1nn(C)cc1-c1nc2c(N3CCN(Cc4ccc(Cl)cc4)CC3)c(Cl)cnc2[nH]1	binding		competition with immobilised ligand	1 µM	remaining binding	100%
C#Cc1n[nH]c2c(-c3cn([C@@H](C)c4ccccc4)c(=O)[nH]c3=O)cc(F)cc12	enzyme activity	inhibitor		0.1 µM	inhibition	2.9%
CC(C)(C)c1cc(C=C(C#N)C#N)cc(Br)c1O	enzyme activity	inhibitor		0.5 µM	remaining activity	92.3%
COc1ncccc1-c1cnn2ccc(N3CCN(C(=O)OC(C)C)CC3)nc12	binding		competition with immobilised ligand	1 µM	remaining binding	100%
C#Cc1n[nH]c2c(-c3cn([C@@H](C)c4ccccn4)c(=O)[nH]c3=O)cc(F)cc12	enzyme activity	inhibitor		0.1 µM	inhibition	2.9%
Nc1ncc(-c2nc(N3CCOCC3)nc(N3CCOCC3)n2)c(C(F)F)n1	binding		competition with immobilised ligand	10 µM	remaining binding	66%
Cn1cc(-c2cc(F)cc(N3CCn4c(cc5c4CCCC5)C3=O)c2CO)cc(Nc2ccc(N3CCN(C4COC4)CC3)cn2)c1=O	enzyme activity	inhibitor		0.1 µM	inhibition	11%
O=c1[nH]c2ccccc2n1C1CCN(Cc2ccc(-c3[nH]c4cc5ncnc5cc4nc3-c3ccccc3)cc2)CC1	cell-free assay			0.5 µM	remaining signal	109%
Cn1cncc1[C@@](O)(COc1ccc(C#N)cc1-c1ccc(OC(F)(F)F)cc1)c1ccc(C#N)cc1	cell-free assay		competition with immobilised ligand	1 µM	remaining binding	83%
